This is an account of results in ChEMBL document CHEMBL1649117, “GRL-02031, a novel nonpeptidic protease inhibitor (PI) containing a stereochemically defined fused cyclopentanyltetrahydrofuran potent against multi-PI-resistant human immunodeficiency virus type 1 in vitro” (Antimicrob Agents Chemother, 2009).

Usually pEC50 stands for the EC50 on a negative log10 scale, so that one unit is a factor of ten. Broadly, the CC50 is the concentration that lowers cell viability or growth by half.

pEC50: −log10 of the molar value. Where only a bound is given, the exact number is not on record here.

Series [1] concerns Human immunodeficiency virus 1. The experiment in a line: Ratio of EC50 for HIV1 G harboring L10I/V11I/T12E/I15V/L19I/R41K/M46L/L63P/A71T/V82A/L90M in protease encoding region to EC50 for HIV1 ERS104pre. The class given is functional.
In series [2] the test system is Human immunodeficiency virus 1. Description: Ratio of EC50 for HIV1 C harboring L10I/I15V/K20R/L24I/M36I/M46L/I54V/I62V/L63P/K70Q/V82A/L89M in protease encoding region to EC50 for HIV1 ERS104pre. It counts as functional.
In series [3] the test system is Human immunodeficiency virus 1. The experiment in a line: Antiviral activity against HIV1 NL4-3 harboring L10I/G48V/I54V/L90M amino acid substitution in protease encoding region infected in human MT4 cells assessed as inhibition of p24 Gag protein production selected at 5 uM of saquinavir by ELISA. Particulars: Human immunodeficiency virus 1, NL4-3, MT4. It counts as functional, organism-based. Put shortly:
(§1)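 HIV-1NL4-3 (500 TCID50s) was passaged in MT-4 cells, starting at 0.01–0.03 µM PI and raising the drug generally two- to threefold as virus propagated. Cell-free passage used day-7 supernatants. Variants were then tested in MT-4 cells (10^5/ml) with 100 TCID50s, with or without drug, at 37°C. Day-7 p24 Gag was read by chemiluminescent immunoassay; EC50 vs drug-free control; triplicate.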
(In general: An ELISA detects its analyte on a solid surface through an enzyme-linked reagent.)

In series [4] the test system is Human immunodeficiency virus 1. Description: Antiviral activity against HIV1 NL4-3 harboring L10F/V32I/M46I/I54M//A71V/I84V amino acid substitution in protease encoding region infected in human MT4 cells assessed as inhibition of p24 Gag protein production selected at 5 uM of amprenavir by ELISA. It counts as functional, organism-based. Particulars: Human immunodeficiency virus 1, NL4-3, MT4. Put shortly:
(§2)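 Cell-free passage used day-7 supernatants. Variants were then tested in MT-4 cells (10^5/ml) with 100 TCID50s, with or without drug, at 37°C. Day-7 p24 Gag was read by chemiluminescent immunoassay; EC50 vs drug-free control; triplicate.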

The test system of series [5] is Human immunodeficiency virus 1. Description: Ratio of EC50 for HIV1 NL4-3 harboring L10I/G48V/I54V/L90M amino acid substitution in protease encoding region to EC50 for HIV1 NL4-3. It counts as functional. Put shortly:
(§3)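 MT-4 cells (10^5/ml) infected with 100 TCID50s of PI-selected HIV-1NL4-3 variants or the parental strain, with or without serial drug concentrations, at 37°C. Day 7 supernatant p24 Gag measured by chemiluminescent enzyme immunoassay. […] Triplicate. Ratio is variant EC50 over wild-type EC50.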

Series [6] relates to Human immunodeficiency virus 1. Description: Ratio of EC50 for HIV1 B harboring L10I/I15V/E35D/N37E/K45R/I54V/L63P/A71V/V82T/L90M/I93L/C95F in protease encoding region to EC50 for HIV1 ERS104pre. The class given is functional.
Series [7] relates to Human immunodeficiency virus 1. Description: Antiviral activity against HIV1 NL4-3 harboring L10F/D30N/K45I/A71V/T74S amino acid substitution in protease encoding region infected in human MT4 cells assessed as inhibition of p24 Gag protein production selected at 5 uM of nelfinavir by ELISA. It counts as functional, organism-based. Particulars: Human immunodeficiency virus 1, NL4-3, MT4. Put shortly:
as §1

In series [8] the test system is Human immunodeficiency virus 1. The experiment in a line: Ratio of EC50 for HIV1 NL4-3 harboring L10F/D30N/K45I/A71V/T74S amino acid substitution in protease encoding region to EC50 for HIV1 NL4-3. The class given is functional.
Series [9] has as its system Human immunodeficiency virus 1. Description: Antiviral activity against HIV1 ERS104pre infected in human PHA-PBC assessed as inhibition of p24 Gag protein production by ELISA. It counts as functional, organism-based. Particulars: Human immunodeficiency virus 1, ERS104pre. In a few lines: (§4)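 Phytohemagglutinin-stimulated PBMs (10^6/ml) infected with 50 TCID50s of each primary isolate, cultured with or without drug in 10-fold serial dilutions. On day 7, supernatant p24 Gag was measured by automated chemiluminescent enzyme immunoassay. Triplicate.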

Series [10] relates to Human immunodeficiency virus 1. The experiment in a line: Antiviral activity against HIV1 A harboring L10I/I15V/E35D/N37E/K45R/I54V/L63P/A71V/V82T/L90M/I93L/C95F in protease encoding region infected in human PHA-PBC assessed as inhibition of p24 Gag protein production by ELISA. It counts as functional, organism-based. Particulars: Human immunodeficiency virus 1, A. Put shortly:
as §4

The test system of series [11] is Human immunodeficiency virus 1. The experiment in a line: Antiviral activity against HIV1 NL4-3 harboring L23I/K43I/M46I/I50L/G51A/A71V amino acid substitution in protease encoding region infected in human MT4 cells assessed as inhibition of p24 Gag protein production selected at 1 uM of atazanavir by ELISA. It counts as functional, organism-based. Particulars: Human immunodeficiency virus 1, NL4-3, MT4. In a few lines:
as §1

The subject of series [12] is Human immunodeficiency virus 1. Description: Ratio of EC50 for HIV1 NL4-3 harboring L10F/V32I/M46I/I54M//A71V/I84V amino acid substitution in protease encoding region to EC50 for HIV1 NL4-3. It counts as functional. In a few lines: as §3
The test system of series [13] is Human immunodeficiency virus 1. Description: Antiviral activity against HIV1 B harboring L10I/I15V/E35D/N37E/K45R/I54V/L63P/A71V/V82T/L90M/I93L/C95F in protease encoding region infected in human PHA-PBC assessed as inhibition of p24 Gag protein production by ELISA. Particulars: Human immunodeficiency virus 1, B. The class given is functional, organism-based. Put shortly: (§5)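 Phytohemagglutinin-stimulated PBMs (10^6/ml) infected with 50 TCID50s of each primary isolate, cultured with or without drug in 10-fold serial dilutions. On day 7, supernatant p24 Gag was measured by automated chemiluminescent enzyme immunoassay. […] Triplicate.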

The nature of series [14]: Cytotoxicity against human MT2 cells by MTT assay. It counts as cell-based. On the technique in general: Tetrazolium assays rely on reduction of a dye to a coloured formazan, in cell work by metabolically active cells.
Series [15] concerns Human immunodeficiency virus 1. The experiment in a line: Ratio of EC50 for HIV1 MM harboring L10I/K43T/M46L/I54V/L63P/A71V/V82A/L90M/Q92K in protease encoding region infected to EC50 for HIV1 ERS104pre. It counts as functional.
In series [16] the test system is Human immunodeficiency virus 1. The experiment in a line: Antiviral activity against HIV1 NL4-3 harboring L10F/L33F/M46I/I47V/Q58E/V82I/I84V/I85V amino acid substitution in protease encoding region infected in human MT4 cells assessed as inhibition of p24 Gag protein production selected at 5 uM of GRL-02031 by ELISA. The class given is functional, organism-based. Particulars: Human immunodeficiency virus 1, NL4-3, MT4. In a few lines:
as §2

Series [17] has as its system Human immunodeficiency virus 1. The experiment in a line: Antiviral activity against HIV1 MOKW infected in human PHA-PBC assessed as inhibition of p24 Gag protein production by ELISA. The class given is functional, organism-based. Particulars: Human immunodeficiency virus 1, MOKW. Put shortly:
as §5

In series [18] the test system is Human immunodeficiency virus 1. Description: Ratio of EC50 for HIV1 NL4-3 harboring L10F/M46I/I54V/V82A amino acid substitution in protease encoding region to EC50 for HIV1 NL4-3. The class given is functional. In a few lines: as §3
In series [19] the test system is Human immunodeficiency virus 1. Description: Antiviral activity against HIV1 NL4-3 harboring L10F/M46I/I54V/V82A amino acid substitution in protease encoding region infected in human MT4 cells assessed as inhibition of p24 Gag protein production selected at 1 uM of Lopinavir by ELISA. The class given is functional, organism-based. Particulars: Human immunodeficiency virus 1, NL4-3, MT4. In a few lines: as §2

The test system of series [20] is Human immunodeficiency virus 1. Description: Antiviral activity against HIV1 C harboring L10I/I15V/K20R/L24I/M36I/M46L/I54V/I62V/L63P/K70Q/V82A/L89M in protease encoding region infected in human PHA-PBC assessed as inhibition of p24 Gag protein production by ELISA. It counts as functional, organism-based. Particulars: Human immunodeficiency virus 1, C. In a few lines:
as §5

The subject of series [21] is Human immunodeficiency virus 1. Description: Antiviral activity against HIV1 TM harboring L10I/K14R/R41K/M46L/I54V/L63P/A71V/V82A/L90M/I93L in protease encoding region infected in human PHA-PBC assessed as inhibition of p24 Gag protein production by ELISA. It counts as functional, organism-based. Particulars: Human immunodeficiency virus 1, TM. Put shortly: as §5

Consider `CC(C)(C)NC(=O)[C@@H]1C[C@@H]2CCCC[C@@H]2CN1C[C@@H](O)[C@H](Cc1ccccc1)NC(=O)[C@H](CC(N)=O)NC(=O)c1ccc2ccccc2n1`, for which the “Ratio EC50” value in [1] is listed as 3; in [2], 4; in series [5], more than 125; in series [6], 33; in [8] it was 4; in [12] it was 2. The “Ratio EC50” value was determined as 30 in series [15] and 4 in series [18]. Moreover, the pEC50 in [3] is less than 6.00; in series [4], 7.80; in series [7], 7.55; in [9], 8.05; in series [10], 7.00; in series [11], 7.47. For the same compound, the pEC50 in [13] was 6.52; in series [16] it was 8.10; in series [17] it was 8.40; in series [19] it was 7.48. Also, the CC50 in [14] was determined as 9900 nM.
For the compound `CC(C)CN(C[C@@H](O)[C@H](Cc1ccccc1)NC(=O)O[C@H]1CCOC1)S(=O)(=O)c1ccc(N)cc1`, the “Ratio EC50” value was 9 in series [1]; 9 in [2]; 8 in series [5]; 12 in [6]; 3 in [8]; more than 36 in series [12]. In addition, the entries for the “Ratio EC50” value in series [15] and in series [18] were 16 and 11, respectively. The pEC50 is 6.66 in [20]; 6.68 in series [3]; less than 6.00 in series [4]; 7.11 in series [7]; 6.80 in series [10]; 6.74 in series [11]. Further, the pEC50 in series [13] is 6.51; in series [16], 6.68; in series [17], 7.82; in [19], 6.49. Moreover, the CC50 in [14] was more than 100000 nM.
`COc1ccc(S(=O)(=O)N(C[C@@H]2CCC(=O)N2)C[C@@H](O)[C@H](Cc2ccccc2)NC(=O)O[C@@H]2C[C@@H]3CCO[C@@H]3C2)cc1`: the “Ratio EC50” value in series [1] is 1; in [2], 1; in series [5], 6; in series [6], 1; in series [8], 2; in series [12], 2. Further, the “Ratio EC50” value in series [15] and in series [18] was 2 throughout. The pEC50 in series [20] is 7.57; in series [3] it was 6.85; in series [4], 7.43; in series [7] it was 7.44; in series [9], 7.57; in series [10] it was 7.85. The pEC50 in series [21] is 7.59; in series [11] it was 7.48; in series [13] it was 7.54; in series [16], less than 6.00; in [17], 7.59; in series [19], 7.42. The compound also returned a CC50 in series [14] of more than 100000 nM.
`CC(C)(C)NC(=O)[C@@H]1CN(Cc2cccnc2)CCN1C[C@@H](O)C[C@@H](Cc1ccccc1)C(=O)N[C@H]1c2ccccc2C[C@H]1O.O`: the “Ratio EC50” value was 16 in [1]; more than 48 in series [2]; more than 71 in [5]; more than 48 in [6]; 19 in series [8]; 16 in series [12]. Besides, the “Ratio EC50” value is more than 48 in series [15] and more than 71 in series [18]. Further, the pEC50 in series [20] is less than 6.00; in [3] it was less than 6.00; in series [4], 6.66; in series [7], 6.57; in [10] it was less than 6.00; in series [21], less than 6.00. In addition, the pEC50 in series [11] is 6.48; in series [13], less than 6.00; in [16], 7.36; in [17], 7.72; in [19], less than 6.00.
Regarding `Cc1c(O)cccc1C(=O)N[C@@H](CSc1ccccc1)[C@H](O)CN1C[C@H]2CCCC[C@H]2C[C@H]1C(=O)NC(C)(C)C`, the “Ratio EC50” value in [1] is 14; in [2], 23; in series [5], 18; in series [6], more than 63; in [8], more than 56; in series [12], 10. In addition, the figures for the “Ratio EC50” value in [15] and in series [18] were more than 63 and 28, respectively. For the same compound, the pEC50 in series [20] is 6.44; in series [3], 6.49; in series [4] it was 6.77; in series [7] it was less than 6.00; in series [9], 7.80; in [10] it was 6.48. The pEC50 in [21] is less than 6.00; in series [11] it was 6.68; in [13], less than 6.00; in series [16], 7.96; in series [17], 7.64; in series [19] it was 6.29.
